According to ChEMBL document CHEMBL1137588, “An evaluation of 3,4-methylenedioxy phenyl replacements in the aminopiperidine chromone class of MCHr1 antagonists” (Bioorg Med Chem Lett, 2007):
pIC50: −log10 of the molar value.

Tests used:
[1] = target: Melanin-concentrating hormone receptor (Homo sapiens, UniProt Q969V1+Q99705); experiment: Inhibition of MCH-mediated calcium release in IMR-32 cells; assay type: functional, cell-based
[2] = target: Melanin-concentrating hormone receptor 1 (Homo sapiens, UniProt Q99705); experiment: Displacement of 125I-MCH from MCH-R1 expressed in IMR-32 cells; assay type: cell-based
[3] = target: hERG versus MCH receptor (Homo sapiens, UniProt Q12809+Q969V1); experiment: in vitro
[4] = target: Voltage-gated inwardly rectifying potassium channel KCNH2 (Homo sapiens, UniProt Q12809)
[5] = target: Sigma non-opioid intracellular receptor 1 (Homo sapiens) (UniProt Q99720); experiment: Inhibition of sigma receptor at 10uM
[6] = target: Histamine H2 receptor (Homo sapiens) (UniProt P25021); experiment: Inhibition of histamine H2 receptor at 10uM
[7] = target: Kappa-type opioid receptor (Homo sapiens) (UniProt P41145); experiment: Inhibition of human kappa opioid receptor at 10uM
[8] = Inhibition of sodium channel at 10uM
[9] = target: Sodium-dependent dopamine transporter (Homo sapiens) (UniProt Q01959); experiment: Inhibition of human dopamine transporter at 10uM
[10] = Inhibition of calcium-activated potassium (SK) channel at 10uM
[11] = target: Sodium-dependent noradrenaline transporter (Homo sapiens) (UniProt P23975); experiment: Inhibition of human norepinephrine transporter receptor at 10uM
[12] = target: Beta-2 adrenergic receptor (Homo sapiens) (UniProt P07550); experiment: Inhibition of adrenergic beta 2 receptor at 10uM
[13] = target: D(1A) dopamine receptor (Homo sapiens) (UniProt P21728); experiment: Inhibition of human dopamine D1 receptor at 10uM
[14] = target: Muscarinic acetylcholine receptor M1 (Homo sapiens) (UniProt P11229); experiment: Inhibition of human muscarinic M1 receptor at 10uM
[15] = target: L-type calcium channel (Homo sapiens, UniProt O60840+Q01668+Q13698+Q13936); experiment: Inhibition of L-type calcium channel at 10uM; assay type: protein assay
[16] = target: Muscarinic acetylcholine receptor M2 (Homo sapiens) (UniProt P08172); experiment: Inhibition of human muscarinic M2 receptor at 10uM
[17] = target: 5-hydroxytryptamine receptor 1B (Homo sapiens) (UniProt P28222); experiment: Inhibition of serotonin 5HT1B receptor at 10uM
[18] = target: Histamine H1 receptor (Homo sapiens) (UniProt P35367); experiment: Inhibition of histamine H1 receptor at 10uM
[19] = target: 5-hydroxytryptamine receptor 1A (Homo sapiens) (UniProt P08908); experiment: Inhibition of human serotonin 5HT1A receptor at 10uM
[20] = target: 5-hydroxytryptamine receptor 2A (Homo sapiens) (UniProt P28223); experiment: Inhibition of human serotonin 5HT2A receptor at 10uM
[21] = target: Adrenergic receptor alpha-2 (Homo sapiens) (UniProt P08913+P18825+P18089); experiment: Inhibition of adrenergic alpha 2 receptor at 10uM; assay type: protein assay
[22] = target: Adrenergic receptor alpha-1 (Homo sapiens) (UniProt P35348+P25100+P35368); experiment: Inhibition of adrenergic alpha 1 receptor at 10uM; assay type: protein assay
[23] = target: Adenosine receptor A1 (Homo sapiens) (UniProt P30542); experiment: Inhibition of human adenosine A1 receptor at 10uM
[24] = target: Cytochrome P450 3A4 (Homo sapiens, UniProt P08684); experiment: Inhibition of CYP3A4; assay type: ADME
Outline: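 Human hepatic microsomes; CYP3A4 activity followed as oxidation of [3H]-terfenadine. IC50 taken as the compound concentration giving competitive inhibition of this oxidation.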

Sequence of Melanin-concentrating hormone receptor 1 (Q99705 whole entry): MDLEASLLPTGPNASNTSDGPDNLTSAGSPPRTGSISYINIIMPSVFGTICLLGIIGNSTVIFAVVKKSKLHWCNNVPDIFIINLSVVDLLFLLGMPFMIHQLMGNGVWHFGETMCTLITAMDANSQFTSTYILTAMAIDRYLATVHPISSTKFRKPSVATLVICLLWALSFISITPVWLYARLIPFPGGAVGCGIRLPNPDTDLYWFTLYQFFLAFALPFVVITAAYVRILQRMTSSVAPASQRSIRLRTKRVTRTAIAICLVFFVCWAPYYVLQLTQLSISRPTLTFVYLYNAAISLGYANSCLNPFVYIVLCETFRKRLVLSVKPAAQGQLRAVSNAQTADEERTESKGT
Sequence of Beta-2 adrenergic receptor (Homo sapiens) (P07550 whole entry, looked up): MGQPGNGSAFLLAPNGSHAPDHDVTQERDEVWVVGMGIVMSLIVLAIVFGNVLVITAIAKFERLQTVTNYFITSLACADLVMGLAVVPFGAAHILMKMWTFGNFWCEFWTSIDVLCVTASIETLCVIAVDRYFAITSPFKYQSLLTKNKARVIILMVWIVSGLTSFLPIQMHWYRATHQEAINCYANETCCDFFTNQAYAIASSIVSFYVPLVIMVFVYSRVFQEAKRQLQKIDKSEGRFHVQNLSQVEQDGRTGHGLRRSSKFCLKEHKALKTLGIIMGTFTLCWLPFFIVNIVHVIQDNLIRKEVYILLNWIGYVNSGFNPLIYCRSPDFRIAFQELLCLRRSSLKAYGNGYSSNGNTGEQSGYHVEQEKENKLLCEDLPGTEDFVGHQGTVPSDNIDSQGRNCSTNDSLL
Sequence of Kappa-type opioid receptor (Homo sapiens) (P41145 whole entry): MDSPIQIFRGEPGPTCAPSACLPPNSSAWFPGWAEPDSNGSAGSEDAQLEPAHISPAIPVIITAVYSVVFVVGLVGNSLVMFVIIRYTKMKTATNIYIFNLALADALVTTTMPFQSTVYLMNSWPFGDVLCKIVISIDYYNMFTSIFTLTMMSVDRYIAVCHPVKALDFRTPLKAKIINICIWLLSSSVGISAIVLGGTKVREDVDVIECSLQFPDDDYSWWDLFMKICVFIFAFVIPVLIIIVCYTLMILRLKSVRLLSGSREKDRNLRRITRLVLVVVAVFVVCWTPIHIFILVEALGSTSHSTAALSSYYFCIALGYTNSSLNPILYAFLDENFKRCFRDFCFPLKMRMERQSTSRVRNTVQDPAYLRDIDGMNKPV
Sequence of D(1A) dopamine receptor (Homo sapiens) (P21728 whole entry): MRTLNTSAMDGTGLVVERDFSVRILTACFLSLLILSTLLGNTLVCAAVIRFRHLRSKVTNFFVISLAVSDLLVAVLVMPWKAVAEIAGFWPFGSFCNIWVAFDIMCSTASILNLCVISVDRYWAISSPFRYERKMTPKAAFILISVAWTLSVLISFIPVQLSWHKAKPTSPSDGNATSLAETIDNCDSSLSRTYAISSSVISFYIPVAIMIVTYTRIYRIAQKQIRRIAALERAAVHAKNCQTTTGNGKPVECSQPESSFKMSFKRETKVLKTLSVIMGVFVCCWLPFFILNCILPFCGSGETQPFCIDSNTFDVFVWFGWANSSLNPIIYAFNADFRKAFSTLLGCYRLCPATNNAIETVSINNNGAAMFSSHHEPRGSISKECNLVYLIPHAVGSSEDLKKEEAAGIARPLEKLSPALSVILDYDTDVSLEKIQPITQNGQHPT
Sequence of 5-hydroxytryptamine receptor 1B (Homo sapiens) (P28222 whole entry): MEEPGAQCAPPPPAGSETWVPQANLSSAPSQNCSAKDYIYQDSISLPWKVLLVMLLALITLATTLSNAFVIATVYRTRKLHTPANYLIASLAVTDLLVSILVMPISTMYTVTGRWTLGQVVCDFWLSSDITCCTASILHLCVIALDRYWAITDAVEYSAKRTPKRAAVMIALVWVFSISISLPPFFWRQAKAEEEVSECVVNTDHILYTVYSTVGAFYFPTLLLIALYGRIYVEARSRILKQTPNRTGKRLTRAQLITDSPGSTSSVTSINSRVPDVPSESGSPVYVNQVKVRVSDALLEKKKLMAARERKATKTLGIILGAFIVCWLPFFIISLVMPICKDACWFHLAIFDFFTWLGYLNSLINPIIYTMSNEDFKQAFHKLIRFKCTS
Sequence of 5-hydroxytryptamine receptor 1A (Homo sapiens) (P08908 whole entry): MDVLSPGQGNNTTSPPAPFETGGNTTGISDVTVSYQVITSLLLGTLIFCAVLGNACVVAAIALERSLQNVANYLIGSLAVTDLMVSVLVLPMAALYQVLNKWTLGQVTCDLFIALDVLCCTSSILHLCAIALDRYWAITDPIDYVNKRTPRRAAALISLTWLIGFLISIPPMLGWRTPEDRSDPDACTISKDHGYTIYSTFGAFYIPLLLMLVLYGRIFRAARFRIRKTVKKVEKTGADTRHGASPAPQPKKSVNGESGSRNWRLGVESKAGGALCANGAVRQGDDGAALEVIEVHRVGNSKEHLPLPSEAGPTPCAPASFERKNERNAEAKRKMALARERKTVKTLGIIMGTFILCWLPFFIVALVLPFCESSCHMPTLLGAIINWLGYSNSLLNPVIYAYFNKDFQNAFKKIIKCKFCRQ
Sequence of Sigma non-opioid intracellular receptor 1 (Homo sapiens) (Q99720 whole entry): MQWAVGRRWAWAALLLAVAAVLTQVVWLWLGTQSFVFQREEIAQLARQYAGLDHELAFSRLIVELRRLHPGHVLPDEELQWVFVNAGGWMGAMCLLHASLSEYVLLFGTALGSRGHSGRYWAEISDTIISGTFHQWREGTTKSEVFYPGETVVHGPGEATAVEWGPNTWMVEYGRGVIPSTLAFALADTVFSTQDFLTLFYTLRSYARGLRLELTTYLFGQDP
Sequence of Muscarinic acetylcholine receptor M2 (Homo sapiens) (P08172 whole entry): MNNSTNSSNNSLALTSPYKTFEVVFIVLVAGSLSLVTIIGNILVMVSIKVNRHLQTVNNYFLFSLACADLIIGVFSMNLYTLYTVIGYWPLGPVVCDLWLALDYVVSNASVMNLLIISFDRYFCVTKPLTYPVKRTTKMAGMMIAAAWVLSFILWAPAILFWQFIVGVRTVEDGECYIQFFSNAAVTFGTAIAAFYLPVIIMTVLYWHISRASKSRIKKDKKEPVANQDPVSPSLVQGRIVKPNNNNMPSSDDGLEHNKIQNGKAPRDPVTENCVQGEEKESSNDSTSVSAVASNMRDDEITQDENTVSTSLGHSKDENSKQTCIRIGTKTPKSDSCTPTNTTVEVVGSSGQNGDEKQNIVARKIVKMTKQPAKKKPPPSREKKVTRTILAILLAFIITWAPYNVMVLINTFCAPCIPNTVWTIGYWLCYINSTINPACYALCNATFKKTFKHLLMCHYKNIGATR
Sequence of Histamine H2 receptor (Homo sapiens) (P25021 whole entry): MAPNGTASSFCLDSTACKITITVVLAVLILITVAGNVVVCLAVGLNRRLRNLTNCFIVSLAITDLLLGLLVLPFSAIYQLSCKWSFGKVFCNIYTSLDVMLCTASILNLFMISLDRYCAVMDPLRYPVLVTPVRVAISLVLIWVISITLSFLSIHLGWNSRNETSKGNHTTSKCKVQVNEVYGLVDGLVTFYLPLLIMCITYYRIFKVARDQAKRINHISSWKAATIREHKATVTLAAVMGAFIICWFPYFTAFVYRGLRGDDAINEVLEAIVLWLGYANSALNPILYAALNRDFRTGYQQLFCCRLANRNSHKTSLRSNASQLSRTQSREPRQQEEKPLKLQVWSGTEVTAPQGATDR
Sequence of Adenosine receptor A1 (Homo sapiens) (P30542 whole entry): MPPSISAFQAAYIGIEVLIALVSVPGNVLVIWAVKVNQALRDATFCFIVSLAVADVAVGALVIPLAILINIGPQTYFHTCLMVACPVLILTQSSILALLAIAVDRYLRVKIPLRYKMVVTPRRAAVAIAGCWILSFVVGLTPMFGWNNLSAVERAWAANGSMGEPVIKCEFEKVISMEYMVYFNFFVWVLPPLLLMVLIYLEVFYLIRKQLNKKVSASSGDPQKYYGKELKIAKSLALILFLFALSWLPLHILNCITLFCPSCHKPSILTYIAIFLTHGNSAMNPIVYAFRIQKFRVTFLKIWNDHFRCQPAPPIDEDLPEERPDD
Sequence of Muscarinic acetylcholine receptor M1 (Homo sapiens) (P11229 whole entry): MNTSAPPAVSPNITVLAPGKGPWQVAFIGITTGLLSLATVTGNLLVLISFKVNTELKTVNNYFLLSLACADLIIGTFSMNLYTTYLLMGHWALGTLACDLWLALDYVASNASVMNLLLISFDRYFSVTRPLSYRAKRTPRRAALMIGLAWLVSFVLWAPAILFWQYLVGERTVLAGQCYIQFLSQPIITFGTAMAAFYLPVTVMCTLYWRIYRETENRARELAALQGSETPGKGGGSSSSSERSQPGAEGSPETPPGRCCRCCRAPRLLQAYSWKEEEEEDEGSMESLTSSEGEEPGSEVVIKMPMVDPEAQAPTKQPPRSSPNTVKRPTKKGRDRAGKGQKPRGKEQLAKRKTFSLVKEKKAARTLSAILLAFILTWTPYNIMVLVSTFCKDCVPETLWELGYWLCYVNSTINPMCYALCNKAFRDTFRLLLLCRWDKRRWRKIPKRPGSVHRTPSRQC
Sequence of 5-hydroxytryptamine receptor 2A (Homo sapiens) (P28223 whole entry): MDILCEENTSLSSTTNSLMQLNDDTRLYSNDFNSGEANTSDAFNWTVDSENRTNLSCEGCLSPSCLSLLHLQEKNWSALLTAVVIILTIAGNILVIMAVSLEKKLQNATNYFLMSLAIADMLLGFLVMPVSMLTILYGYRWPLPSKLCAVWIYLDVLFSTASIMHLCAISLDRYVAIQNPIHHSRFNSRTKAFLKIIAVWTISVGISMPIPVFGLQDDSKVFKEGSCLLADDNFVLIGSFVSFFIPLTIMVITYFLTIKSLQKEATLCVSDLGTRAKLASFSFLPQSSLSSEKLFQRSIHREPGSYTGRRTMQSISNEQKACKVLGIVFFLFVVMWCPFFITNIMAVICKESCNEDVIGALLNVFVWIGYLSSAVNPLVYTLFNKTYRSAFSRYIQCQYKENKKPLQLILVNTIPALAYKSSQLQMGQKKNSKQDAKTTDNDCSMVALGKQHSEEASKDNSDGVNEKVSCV

O=C1COc2cc(CN3CCC(NC(=O)c4cc(=O)c5ccc(F)cc5o4)CC3)ccc2N1 showed an IC50 [1] of 2410 nM and a pIC50 [2] of 6.78.
Work on Cn1c(=O)ccc2ccc(CN3CCC(NC(=O)c4cc(=O)c5ccc(F)cc5o4)CC3)cc21 yielded an IC50 [1] of 44 nM, a selectivity ratio [3] of 1030 and a pIC50 [2] of 8.52. For the same compound, the pIC50 [4] was 4.32.
Work on O=C(NC1CCN(Cc2ccc3ccc(=O)oc3c2)CC1)c1cc(=O)c2ccc(F)cc2o1 yielded an inhibition [5] of 37%, an inhibition [6] of 21% and an inhibition [7] of 43%. The inhibition [8] was 72%, the IC50 [1] was 46 nM and the inhibition [9] was 67%. For the same compound, the inhibition [10] was 17%, the inhibition [11] was 45% and the inhibition [12] was 16%. The inhibition [13] was 7%, the pIC50 [2] was 9.00 and the inhibition [14] was 16%. It also gave an inhibition at 10 µM [15] of 10%, an inhibition [16] of 15% and an inhibition [17] of 5%. For the same compound, the inhibition [18] was 36%, the inhibition [19] was 25% and the inhibition [20] was -10%. For the same compound, the inhibition [21] was 28%, the inhibition [22] was 13% and the inhibition [23] was 11%.
Work on O=C(NC1CCN(Cc2ccc3cc[nH]c3c2)CC1)c1cc(=O)c2ccc(F)cc2o1 yielded an IC50 [1] of 66 nM and a pIC50 [2] of 8.30.
For CCc1nc2ccc(CN3CCC(NC(=O)c4cc(=O)c5ccc(F)cc5o4)CC3)cc2o1, the IC50 [1] was > 10000 nM, the selectivity ratio [3] was 2 and the pIC50 [2] was 5.90. For the same compound, the pIC50 [4] was 4.57.
For O=C(NC1CCN(Cc2ccc3c(c2)OCO3)CC1)c1cc(=O)c2ccc(F)cc2o1, the inhibition [5] was 104%, the pIC50 [24] was 4.63 and the inhibition [6] was 16%. It also gave an inhibition [7] of 66%, an inhibition [9] of 26% and an inhibition [11] of 48%. For the same compound, the inhibition [12] was 21%, the inhibition [13] was 43% and the inhibition [14] was 55%. The inhibition at 10 µM [15] was 31%, the inhibition [16] was 42% and the inhibition [17] was -6%. The inhibition [18] was 65%, the inhibition [19] was 48% and the inhibition [20] was 17%. The inhibition [21] was 18%, the inhibition [22] was 32% and the inhibition [23] was 8%.
O=C(NC1CCN(Cc2ccc3oc(=O)[nH]c3c2)CC1)c1cc(=O)c2ccc(F)cc2o1 showed an IC50 [1] of 569 nM and a pIC50 [2] of 7.37.
Compound CC(=O)Nc1cccc(CN2CCC(NC(=O)c3cc(=O)c4ccc(F)cc4o3)CC2)c1 has an IC50 [1] of 551 nM and a pIC50 [2] of 7.33.
For CC(=O)Nc1ccc(CN2CCC(NC(=O)c3cc(=O)c4ccc(F)cc4o3)CC2)cc1, the IC50 [1] was > 10000 nM.
Work on O=C(NC1CCN(Cc2ccc3ncoc3c2)CC1)c1cc(=O)c2ccc(F)cc2o1 yielded an IC50 [1] of 106 nM and a pIC50 [2] of 8.00.
